The values that follow come from ChEMBL document CHEMBL4007404, “Identification of High-Potency Human TLR8 and Dual TLR7/TLR8 Agonists in Pyrimidine-2,4-diamines” (J Med Chem, 2017).

Assay [1] deals with T1, Toll-like receptor 9 (Homo sapiens) (UniProt Q9NR96).
T1 sequence (whole entry): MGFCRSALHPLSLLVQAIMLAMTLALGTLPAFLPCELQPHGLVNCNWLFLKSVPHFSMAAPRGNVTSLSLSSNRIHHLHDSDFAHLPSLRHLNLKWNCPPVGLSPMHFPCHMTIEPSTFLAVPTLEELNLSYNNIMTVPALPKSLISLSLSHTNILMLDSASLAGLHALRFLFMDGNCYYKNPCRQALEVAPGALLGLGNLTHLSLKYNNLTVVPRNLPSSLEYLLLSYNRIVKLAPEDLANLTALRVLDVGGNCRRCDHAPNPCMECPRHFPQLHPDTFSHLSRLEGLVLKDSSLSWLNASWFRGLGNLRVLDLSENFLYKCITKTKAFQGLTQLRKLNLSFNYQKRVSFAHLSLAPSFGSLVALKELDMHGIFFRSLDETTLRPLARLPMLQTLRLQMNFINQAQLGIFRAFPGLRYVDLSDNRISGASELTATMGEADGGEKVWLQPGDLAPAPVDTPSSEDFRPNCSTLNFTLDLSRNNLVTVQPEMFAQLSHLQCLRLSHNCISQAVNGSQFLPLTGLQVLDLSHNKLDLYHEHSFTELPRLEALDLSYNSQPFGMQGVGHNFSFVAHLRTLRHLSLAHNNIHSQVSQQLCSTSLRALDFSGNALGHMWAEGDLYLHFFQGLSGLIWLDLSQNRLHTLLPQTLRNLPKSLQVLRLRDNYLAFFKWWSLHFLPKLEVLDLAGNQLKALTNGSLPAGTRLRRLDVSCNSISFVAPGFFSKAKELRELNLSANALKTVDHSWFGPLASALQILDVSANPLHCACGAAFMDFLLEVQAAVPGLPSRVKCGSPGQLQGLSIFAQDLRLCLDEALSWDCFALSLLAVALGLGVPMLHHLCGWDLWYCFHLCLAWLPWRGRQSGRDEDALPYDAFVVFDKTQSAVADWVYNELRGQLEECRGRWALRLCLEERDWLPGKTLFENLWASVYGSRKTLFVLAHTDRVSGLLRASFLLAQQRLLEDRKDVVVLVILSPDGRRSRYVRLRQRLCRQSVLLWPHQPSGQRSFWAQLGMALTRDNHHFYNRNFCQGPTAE
Nature of the assay: Activity at human TLR9 expressed in HEK293 cells co-expressing secreted alkaline phosphatase assessed as induction of NF-kappaB/AP-1 promoter activity by measuring increase in secreted alkaline phosphatase level by spectrophotometric method. In kind it is cell-based. The method in brief:
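HEK293 cells stably co-transfected with the relevant human TLR (2, 3, 4, 5, 7, 8 or 9) plus an NF-κB/AP-1-driven secreted alkaline phosphatase reporter, kept in selection medium. Cells at ~10⁵ cells/ml were exposed to graded concentrations of stimuli in 384-well format, liquid-handler assisted. Supernatant sAP was read at 620 nm with an alkaline phosphatase-specific chromogen.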

Assay [2] concerns the target T2, Toll-like receptor 7 (Homo sapiens) (UniProt Q9NYK1).
T2 sequence (whole entry): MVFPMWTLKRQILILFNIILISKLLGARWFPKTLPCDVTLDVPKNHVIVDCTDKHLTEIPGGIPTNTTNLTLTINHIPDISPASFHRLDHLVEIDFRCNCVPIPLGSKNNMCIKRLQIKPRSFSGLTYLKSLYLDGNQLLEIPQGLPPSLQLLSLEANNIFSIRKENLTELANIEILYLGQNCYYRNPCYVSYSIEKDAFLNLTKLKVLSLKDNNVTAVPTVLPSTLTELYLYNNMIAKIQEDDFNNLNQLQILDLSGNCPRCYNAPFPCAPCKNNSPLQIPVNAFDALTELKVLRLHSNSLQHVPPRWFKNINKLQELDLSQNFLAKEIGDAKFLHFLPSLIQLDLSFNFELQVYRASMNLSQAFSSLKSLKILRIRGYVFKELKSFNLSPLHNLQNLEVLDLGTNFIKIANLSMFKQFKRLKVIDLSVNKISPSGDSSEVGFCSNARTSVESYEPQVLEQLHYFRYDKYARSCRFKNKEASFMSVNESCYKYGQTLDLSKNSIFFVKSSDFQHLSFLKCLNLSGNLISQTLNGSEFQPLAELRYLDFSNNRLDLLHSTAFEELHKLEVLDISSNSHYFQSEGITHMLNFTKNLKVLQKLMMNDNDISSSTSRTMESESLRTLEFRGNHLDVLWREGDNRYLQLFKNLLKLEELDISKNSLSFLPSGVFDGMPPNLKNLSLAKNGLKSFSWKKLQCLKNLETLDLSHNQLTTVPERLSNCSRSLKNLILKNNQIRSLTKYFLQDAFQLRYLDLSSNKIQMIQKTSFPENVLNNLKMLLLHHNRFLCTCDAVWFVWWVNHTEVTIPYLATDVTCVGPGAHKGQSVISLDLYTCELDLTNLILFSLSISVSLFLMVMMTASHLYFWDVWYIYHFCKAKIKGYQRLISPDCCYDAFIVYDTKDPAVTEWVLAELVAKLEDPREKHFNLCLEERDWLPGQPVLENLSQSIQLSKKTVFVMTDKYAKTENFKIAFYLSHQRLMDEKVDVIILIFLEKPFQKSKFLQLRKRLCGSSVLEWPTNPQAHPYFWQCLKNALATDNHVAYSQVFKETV
Briefly: Agonist activity at human TLR7 expressed in HEK293 cells co-expressing secreted alkaline phosphatase assessed as induction of NF-kappaB/AP-1 promoter activity by measuring increase in secreted alkaline phosphatase level at 100 uM by spectrophotometric method. Format: cell-based.

Active and inactive are the calls of the source. No cut-off for these calls is given here.

As to `CCCCNc1nc(N)nc(C)c1CCCN1CCN(c2ccccc2)CC1`, in assay [1], the outcome was inactive.
On to `CCCCNc1nc(N)nc(C)c1CCCN1CCN(C)CC1`, for which, in assay [1], the result was inactive.
In the case of `C#Cc1c(C)nc(N)nc1NCCCC`, the outcome in assay [2] and in assay [1] was inactive.
`CCCCNc1nc(N)nc(C)c1CCCC`: the outcome in assay [1] was inactive.
On the same count and under the same terms, as for `CCCCNc1nc(N)nc(C)c1CCCC1CCCCC1`, the entry is “inactive”; as for `CCCCNc1nc(N)nc(C)c1CCCCN1CCOCC1`, “inactive”.
Turning to `CCCCNc1nc(N)nc(C)c1CCCCc1ccccc1`, the result in assay [1] was inactive.
For the compound `CCCCNc1nc(N)nc(C)c1CCCCCc1ccccc1`, the result in assay [1] was inactive.
The same measure, in the same setting: the result for `CCCCNc1nc(N)nc(C)c1CCCC(C)(C)O` reads “inactive”; that for `CCCCNc1nc(N)nc(C)c1CCCn1cccn1`, “inactive”; that for `CCCCNc1nc(N)nc(C)c1CCCN1CCNCC1`, “inactive”.
For `CCCCNc1nc(N)nc(C)c1C#C[Si](C)(C)C`, the result in assay [2] and in assay [1] was inactive.
As to `CCCCNc1nc(N)nc(C)c1CCCN1CCN(C(=O)OC(C)(C)C)CC1`, the outcome in assay [2] and in assay [1] was inactive.
On to `CCCCCc1c(C)nc(N)nc1NCCCC`, for which the outcome in assay [1] was inactive.
Still for that read-out and setting: the result for `CCCCNc1nc(N)nc(C)c1CCCN1CCOCC1` reads “inactive”.
`CCCCNc1nc(N)nc(C)c1C#CCN1CCOCC1`: the result in assay [2] and in assay [1] was inactive.
`CCCCNc1nc(N)nc(C)c1C#CCc1ccccc1`: the outcome in assay [2] and in assay [1] was inactive.
Take `CCCCNc1nc(N)nc(C)c1CCCc1ccccc1`: the result in assay [1] was inactive.
Turning to `CCCCNc1nc(N)nc(C)c1C`, the outcome in assay [1] was inactive.
Still for that read-out and setting: the result for `CCCCNc1nc(N)nc(C)c1CCCn1c(C)nc2ccccc21` reads “inactive”; that for `CCCCNc1nc(N)nc(C)c1CCCN1CCSCC1`, “inactive”; that for `CCCCNc1nc(N)nc(C)c1CCCN1CCCC1`, “inactive”.
Same read-out and setting: as for `CCCCNc1nc(N)nc(C)c1CCc1ccccc1`, the entry is “inactive”.
`CCCCNc1nc(N)nc(C)c1C#CCN1CCCCC1`: the result in assay [2] and in assay [1] was inactive.
Turning to `CCCCNc1nc(N)nc(C)c1CCCN(C)C`, in assay [1], the result was inactive.
The same measure, in the same setting: as for `CCCCNc1nc(N)nc(C)c1CCCn1cncn1`, the entry is “inactive”; as for `CCCCNc1nc(N)nc(C)c1CC`, “inactive”.
In the case of `CCCCNc1nc(N)nc(C)c1CCCN(C)CCOC`, the result in assay [1] was inactive.
Still for that read-out and setting: as for `CCCCNc1nc(N)nc(C)c1CCCN1CCCCC1`, the entry is “inactive”.
For `CCCC#Cc1c(C)nc(N)nc1NCCCC`, the outcome in assay [2] and in assay [1] was inactive.
Turning to `CCCCNc1nc(N)nc(C)c1CCCCO`, the outcome in assay [1] was inactive.
On the same count and under the same terms, the result for `CCCCNc1nc(N)nc(C)c1CCCn1ccc2ccccc21` reads “inactive”.
As to `CCCCNc1nc(N)nc(C)c1CCC(C)(C)O`, the result in assay [1] was inactive.
For the compound `CCCCNc1nc(N)nc(C)c1CCCN1C(=O)c2ccccc2C1=O`, the outcome in assay [1] was inactive.
For `CCCCNc1nc(N)nc(C)c1CCCN1Cc2ccccc2C1`, the outcome in assay [1] was inactive.
Consider `CCCCNc1nc(N)nc(C)c1CCCN1CCCCCC1`, for which, in assay [1], the outcome was inactive.
As for `CCCCNc1nc(N)nc(C)c1CCCN(CC)CC`, the result in assay [2] and in assay [1] was inactive.
